38 variants from the RNAGym collection of RNA variant scans (doi:10.1126/science.aae0568) can be followed below.

B1: tRNA (parent)
chain: GUUCCGUUGGCGUAAUGGUAACGCGUCUCCCUCCUAAGGAGAAGACUGCGGGUUCGAGUCCCGUACGGAACG

Fewer inactive variants are shown than the library holds. Some results are limits rather than exact numbers.

Variants of B1 are the subject of the data set. The data set can be described thus: yeast fitness relative to wild type (ratio to wild type); higher = fitter; tRNA-Arg(CCU), competitive growth, 37 C, YPD. The method, boiled down:
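The tRNA-Arg(CCU) gene variants were made by chemical synthesis with a 3% per-site mutation rate at 69 sites and inserted at the native genomic locus of Saccharomyces cerevisiae. After pooling, the strains were competed in YPD at 37°C for 24 hours in six parallel replicates. Gene amplicons from the start population and each end population were read by 100-nucleotide paired-end sequencing, and Darwinian fitness relative to wild type was taken from genotype frequency changes. Genotypes needed ≥ 100 starting reads, and estimates < 0.5 were set to 0.5.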
Turning to GUUCCGUUGGCGGAAUGGUAACGCGUCUCCCUCCUAAGGAGAAGACUGCGGGUUAGAGUCCCGUACGGAACG [U13G C55A], the yeast fitness came to 0.502.

For GUUCCGUUGGCGCAAUGGUAACGCGGCUCCCUCCCAAGGAGAAGACUGCGGGUUCGAGUCCCAUACGGAGCG [U13C U26G U35C G63A A70G], the yeast fitness is at most 0.5.

On to GUUCCGUUGGCGGAAUGGUAAUGCGUCUCCCUCCUAAGGAGAAGACUGCGGGUUCGAGUCCCAUACGGAACG [U13G C22U G63A], for which the yeast fitness turned out to be 0.707.

Regarding GUUCCGUUGGCGGAAUGGUAACGCCUCUCCCUCCUAAGGAGAAGACUGCGGGUUCGAGUCCCGUACGGAACG [U13G G25C], the yeast fitness turned out to be 0.797.

Turning to GUUCCGUUGGCGGAAUGGUAACGCGUCUCCCUCCUAAGGAGAAGACUGCGGGUUCGAGUCACGUAAGGAACG [U13G C61A C66A], the yeast fitness was at most 0.5.

On to GUUCCGUUGGCGCAAUGGUAACGCGUCUCCCUCCUAAGGAGAACACUGCGGGUUCGACUCCCGUACGGAACG [U13C G44C G58C], for which the yeast fitness worked out at 0.661.

For GUUCCGUUGGCGGAAUGGUAACGCGUCUCCCUCCUAAGGCGAAGACUGGGGGAUCGAGUCCCGUACGGAACG [U13G A40C C49G U53A], the yeast fitness is at most 0.5.

Turning to GUUCCGUUGGCGUCAUGGUCACGCGUCUCCCUCCUAAGGAGAAGACUGCGGGUUCGAGUCCCGUACAGAACG [A14C A20C G67A], the yeast fitness is at most 0.5.

For GUUCCGUUGGCGGAAUGGUAACGCGUCUCCCUCCUAAGGAGUAGACUGCGGGUUUGAGUCCGGUACGGACCG [U13G A42U C55U C62G A70C], the yeast fitness was 0.525.

In the case of GUUCCGUUGGCGUCAUGGUAACGCGUCUCCCUCCUAAGGAGAAGACUGCGGGUUCGAGUCCCGUACGGAACG [A14C], the yeast fitness was found to be 0.868.

GUUCCGUUGGCGGAAUGGUAAUGCGUCUCACUCCUAAGGAGAAGACUGCGGGUUCGAGUCCCGUACGGAACG [U13G C22U C30A]: the yeast fitness came to 0.598.

Consider GUUCCGUUGGCGGAAUGGUAACGCGUCUCCCUUCUAAGGACAAGACUGCGGGUUCGAGUCCCGUACGGAACG [U13G C33U G41C], for which the yeast fitness was 0.581.

With GUUCCGUUGGCGGAACGGUAACGCGUCUCCCUCCUAAGGAGAAGACUGCGGGUUCGAGUCCCCUACGGAACG [U13G U16C G63C], the yeast fitness was at most 0.5.

For the variant GUUCCGUUGGCGCAAUGGUAACGCGUCUCCCUCCCAAGGAGAAGACUACGGGUUCGAGUACCGUACGGAACG [U13C U35C G48A C60A], the yeast fitness is at most 0.5.

Regarding GUUCCGUUGGCGCAAUGGUAACACGUCUCCCUCCUAAGGAGAAGACUGCGGGUUCGAGUCCCGUACGGAACG [U13C G23A], the yeast fitness stood at 0.759.

On to GUUCCGUUGGCGGAAUGAUUACGCGUCUCCGUCCUAAGGAGAAGACUGCGGGUUCGAGUCCCGUACGGAACG [U13G G18A A20U C31G], for which the yeast fitness came out at 0.566.

Consider GUUCCGUUGGCGCAAUGGUAACGCGUCUCCCUCCAAAGGAGAAGACUGCGGGUUCGAGUCCCGUACGGAGCG [U13C U35A A70G], for which the yeast fitness is at most 0.5.

In the case of GUUCCGUUGGCGGAAUGGUAACGCGACUCCCUCCUAAGGAGAAGCCUGCGGGUUCGAGUCCCGUACGGCACG [U13G U26A A45C A69C], the yeast fitness was determined as 0.577.

GUUCCGUUGGCGGAAUGGUAACGCGUCUCCCUCCUAAGGGGAACACUGCGGGUUCGAGUCGCGUACGGAACG [U13G A40G G44C C61G]: the yeast fitness is at most 0.5.

Regarding GUUCCGUUGGCGGAAUGGUAACGCGUCUCCCUCCUAAGGAGAAGACUGCGGGUUCGAGUCACGUACAGAACG [U13G C61A G67A], the yeast fitness is at most 0.5.

Regarding GUUCCGUUGGCGUCAUGGUUACGCGUCUCCUUCCUAACGAGAAGACUGCGGGUUCGAGUCCCGUACAGAACG [A14C A20U C31U G38C G67A], the yeast fitness is 0.53.

On to GUUCCGUUGGCGUCUUGGUAACGCGUUUCCCCCCGAAGGAGAAGACUGCGGGUUCGAGUCCCGUACGGAUCG [A14C A15U C27U U32C U35G A70U], for which the yeast fitness was at most 0.5.

Regarding GUUCCGUUGGCGGAAUGGUAUGGCGUCUCCCUCCAAAGGAGAAGACUGCGGGUUCGAGUCCCGUGCGGACCG [U13G A21U C22G U35A A65G A70C], the yeast fitness is at most 0.5.

With GUUCCGUUGGCGGAAUGGUAACGCGUCUCCCUCCUAAGGAGAAGACCGCGGGUUCGAGUCCCGUACGGAACG [U13G U47C], the yeast fitness is 1.02.

For GUUCCGUUGGCGGAAUGGUAACGCGUCUCCCUCCUAAGGAGCAGACAGCGGGUUCGAGUCCCGUACCGAACG [U13G A42C U47A G67C], the yeast fitness was at most 0.5.

Take GUUCCGUUGGCGGAAUGGUAAUGCGUCUCCCUCCUAAGGAGAAGUCUGCGGGUUCGAGCCCCGUACGGAACG [U13G C22U A45U U59C]: the yeast fitness worked out at 0.54.

Regarding GUUCCGUUGGCGCAAUGGUAACGCGUCUCCCUCCUAAGGAGAAGACUCUGGGUUCGAGUCCCGUACGGAACG [U13C G48C C49U], the yeast fitness was determined as 0.772.

Take GUUCCGUUGGCGGAAUGGUAACGCGUCUCCCUCCUAAGGAGAAGACUGCGGGUUCAAGUCCCGUACGGAACG [U13G G56A]: the yeast fitness stood at 1.06.

Turning to GUUCCGUUGGCGGAAUGGUAACGCGUCUCCCUCCUAAGGAGAAGACUGGGGGUUCGAGUCCCGUACGGAACG [U13G C49G], the yeast fitness was found to be 0.823.

Regarding GUUCCGUUGGCGCAAUGGUAACGCGUCUCCCUCCUAAGGAGAAGACUGCGCGUUCGAGUCCCGUACAGAACG [U13C G51C G67A], the yeast fitness is at most 0.5.

For GUUCCGUUGGCGGAAUGGUACCGCGUCUCCCUCCUAAGGAGAAGAUUGCAGGUUCGAGUCCCGUACGGAACG [U13G A21C C46U G50A], the yeast fitness worked out at 0.582.

As to GUUCCGUUGGCGGAAUGGUAACGCGUCUCCCUCCUAAGGAGAAGACGGCGGGUUCGAGUCCCGUAUGGAACG [U13G U47G C66U], the yeast fitness is at most 0.5.

Regarding GUUCCGUUGGCGCAAUGGUAACGCGUCUCCCUCCUAAGGAGAAGACUACGGGUUCGAGUCCAGUACGGAACG [U13C G48A C62A], the yeast fitness stood at 0.689.

On to GUUCCGUUGGCGCAAUGGUAACGCCUGUCCCUCCUAAGGAGAAGACUGCGGGUUCGAGUCCCGUACGGAACG [U13C G25C C27G], for which the yeast fitness was 0.539.

GUUCCGUUGGCGUCAUGGUAGCGCGUCUCCCUCCUACGGAGAAGACUGCAGGUUCGCGUCCCGUACGGAACG [A14C A21G A37C G50A A57C]: the yeast fitness was at most 0.5.

Take GUUCCGUUGGCGGAAUGGAAACGCGUGUCCCUCCUAAGGAGAAGACUGCGGGUUCGAGUCCCGUACGGAACG [U13G U19A C27G]: the yeast fitness amounted to 0.626.

For the variant GUUCCGUUGGCGCAAUGGUAACGCGUCUCCCUCCUAAGGAGAAGACCGCGGGUUCGAGUCCCGUACGGAACG [U13C U47C], the yeast fitness amounted to 0.905.

For the variant GUUCCGUUGGCGCAAUGGUAACGCGUCUCCCCCCUAAGGGGAAGACUGCGGGUUCGAGUCCCGUACGGAACG [U13C U32C A40G], the yeast fitness was at most 0.5.
